From PubChem BioAssay
Active and inactive are the calls of the source.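 Rule for the calls, unless noted: active = growth inhibition above a set limit, 3 SD over mean compound inhibition, in both replicates (cut at about 43% in these data); inconclusive = above the limit in only one replicate; inactive = at or below the limit in both replicates.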

Test: S. cerevisiae growth inhibition in restrictive medium, OD615, pilot screen, restrictive growth control, yeast lifespan reduction project (AID 706);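 note: modified DeaD lifespan yeast strain shifted to restrictive glucose medium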
Settings: OD615, 48 h, at 10 µM, stronger effect = higher value
How it was run: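 Assay system: engineered S. cerevisiae DeaD strain; Buffer or medium: CSMM-D glucose medium; Dosing: 10 µM compound, 0.25% DMSO; Times: cell pre-growth 4 h, compound exposure 48 h, 30 °C; Detection: absorbance (optical density) measured at 615 nm.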

Structure (SMILES) | growth inhibition
O=C(NCC1CCCO1)C1CC(=O)N(c2ccc(F)c(Cl)c2)C1 (stereo not given) | -1.83% (inactive)
Oc1cnn(-c2ccccc2)c1 | 3.54% (inactive)
Cc1c(NC(=O)c2ccc(F)cc2)c(=O)n(-c2ccccc2)n1C | -7.79% (inactive)
COC(=O)C1=CN(C(C)C)C=C(C(=O)OC)C1c1cccc(OC)c1 | -9.06% (inactive)
O=C(CSc1nnc(-c2ccccc2Cl)o1)N1CCCCC1 | 7.85% (inactive)
CC1Cc2nc(SCC(=O)Nc3nccs3)n(Cc3ccccc3)c(=O)c2S1 (stereo not given) | 8.66% (inactive)
COc1ccc(Cn2nnc3c(=O)[nH]c(C(=O)NCCc4ccc(F)cc4)nc32)cc1OC | -2.82% (inactive)
CCOC(=O)c1c(C)n(C)c2ccc(OCC(O)CN3CCN(C)CC3)cc12 (stereo not given) | -16.5% (inactive)
C=CCn1c(O)c(C2=c3ccccc3=NC2=O)sc1=Nc1ccc(O)cc1 | -12% (inactive)
Cc1ccc(-c2cc(C(F)(F)F)n3ncc(C(=O)NCc4ccco4)c3n2)cc1 | -12.6% (inactive)
CSc1ccc(C2C(C#N)=C(N)N(c3ccccc3)C3=C2C(=O)CCC3)cc1 (stereo not given) | -19.7% (inactive)
Cc1ccn2cc(CCNC(=O)c3ccc(Br)o3)nc2c1 | -12.7% (inactive)
COc1cccc(N2CCN(c3ncnc4c3cnn4-c3ccc(C)cc3C)CC2)c1 | 3.35% (inactive)
COc1cc(CO)cc(Br)c1OCC(=O)O | -3.28% (inactive)
COc1ccc(Cc2nnc(SC)[nH]c2=O)cc1OC | -16.6% (inactive)
COc1ccccc1CNC(=O)C1CCN(S(=O)(=O)c2cccc3cccnc23)CC1 | 0.02% (inactive)
CCOC(=O)N1CCN(C(=O)CSc2nc3c(cnn3-c3ccc(C)cc3)c(=O)[nH]2)CC1 | 4.84% (inactive)
CCOC(=O)c1ccc2nc(NC(=O)C(C)C)sc2c1 | -10.6% (inactive)
Cc1ccc(C2=CC(c3ccc(N(C)C)cc3)n3nnnc3N2)cc1 (stereo not given) | 7.92% (inactive)
Cn1c(=O)c2c(nc(CN3CCOCC3)n2CCCO)n(C)c1=O | -3.44% (inactive)

Structure (SMILES) | growth inhibition
COCCCNC(=O)Cn1cc2c(n1)CCCCC2 | -2.59% (inactive)
O=C(NCc1ccco1)c1cnccn1 | 5.22% (inactive)
CCCCn1c(CCNC(=O)CCC)nc2ccccc21 | 4.55% (inactive)
COc1ccc2[nH]c(C)c(CCN3C(=O)C4C5C=CC(C5)C4C3=O)c2c1 (stereo not given) | 5.9% (inactive)
O=C1CCc2cc(S(=O)(=O)NC(Cc3ccccc3)C(=O)NCC3CCCO3)ccc2N1 (stereo not given) | -8.79% (inactive)
CCOC(=O)c1c(N)sc(C(N)=O)c1C | -8.77% (inactive)
O=C(NCCCN1CCC(Cc2ccccc2)CC1)C1CC(=O)N(C2CCCC2)C1 (stereo not given) | -13.9% (inactive)
Cc1ccc(Cl)cc1N1CCN(C(=O)C2CCN(c3nnc(-n4cccc4)s3)CC2)CC1 | -7.06% (inactive)
CC(=O)c1c(C)[nH]c(C(=O)N2c3ccccc3CC2C)c1C (stereo not given) | 3.09% (inactive)
Cc1ccc2cc(CCNC(=O)C3CCCC3)c(=O)[nH]c2c1 | -9.72% (inactive)
CCCCN(C)CCNC(=O)Cn1c(=O)sc2ccccc21 | 4.21% (inactive)
CCOC(=O)N1CCN(c2ccc3nnnn3n2)CC1 | 1.97% (inactive)
CCCOc1ccc(C2c3c(oc4cc(C)c(C)cc4c3=O)C(=O)N2CCCN(C)C)cc1OCC (stereo not given) | -3.15% (inactive)
CCOC(=O)C1=C2N(C)c3ccccc3N2CCC1=O | 4.85% (inactive)
CCNc1nc(OCCNS(=O)(=O)c2cc(C)ccc2C)nc(N(C)C)n1 | -11.1% (inactive)
O=C(c1cc(-c2cccc(O)c2)on1)N1CCOCC1 | 7.52% (inactive)
Cc1cc(C(=O)NC2CCCC2)on1 | -21.1% (inactive)
O=C(Nc1cccc(C(F)(F)F)c1)c1cnc2n(c1=O)CCS2 | 5.56% (inactive)
Cn1c(=O)c2c(nc(CN3CCCCC3)n2Cc2c(F)cccc2Cl)n(C)c1=O | -10.9% (inactive)
CCC(C)Sc1nnc(Cc2cc(=O)[nH]c(=O)[nH]2)n1-c1ccc(F)cc1 (stereo not given) | 15.2% (inactive)

Test: doxorubicin toxicity protection in MRP-1 cells – H69AR cells, CellTiter-Glo, duplicate, MRP-1 activator project, pilot screen (AID 807;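 active = viability increase at or above a cutoff of the median across tested compounds plus 3 SD, cut at about 8.5% in these data, passing the limit was not always enough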;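 note: compound pretreatment 18-22 h then 72 h combined with doxorubicin; 0% = doxorubicin alone and 100% = vehicle without doxorubicin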)
Settings: H69AR viability with doxorubicin, CellTiter-Glo luminescence; at 10 µM; stronger effect = higher value

Structure (SMILES) | viability increase
O=C(NCC1CCCO1)C1CC(=O)N(c2ccc(F)c(Cl)c2)C1 (stereo not given) | -1.68% (inactive)
Oc1cnn(-c2ccccc2)c1 | -5.6% (inactive)
Cc1c(NC(=O)c2ccc(F)cc2)c(=O)n(-c2ccccc2)n1C | -2.08% (inactive)
COC(=O)C1=CN(C(C)C)C=C(C(=O)OC)C1c1cccc(OC)c1 | -4.15% (inactive)
O=C(CSc1nnc(-c2ccccc2Cl)o1)N1CCCCC1 | 1.04% (inactive)
CC1Cc2nc(SCC(=O)Nc3nccs3)n(Cc3ccccc3)c(=O)c2S1 (stereo not given) | -2.23% (inactive)
COc1ccc(Cn2nnc3c(=O)[nH]c(C(=O)NCCc4ccc(F)cc4)nc32)cc1OC | -0.55% (inactive)
CCOC(=O)c1c(C)n(C)c2ccc(OCC(O)CN3CCN(C)CC3)cc12 (stereo not given) | -1.87% (inactive)
C=CCn1c(O)c(C2=c3ccccc3=NC2=O)sc1=Nc1ccc(O)cc1 | -8.74% (inactive)
Cc1ccc(-c2cc(C(F)(F)F)n3ncc(C(=O)NCc4ccco4)c3n2)cc1 | -5.85% (inactive)
CSc1ccc(C2C(C#N)=C(N)N(c3ccccc3)C3=C2C(=O)CCC3)cc1 (stereo not given) | -7.43% (inactive)
Cc1ccn2cc(CCNC(=O)c3ccc(Br)o3)nc2c1 | -0.26% (inactive)
COc1cccc(N2CCN(c3ncnc4c3cnn4-c3ccc(C)cc3C)CC2)c1 | -8.59% (inactive)
COc1cc(CO)cc(Br)c1OCC(=O)O | -1.45% (inactive)
COc1ccc(Cc2nnc(SC)[nH]c2=O)cc1OC | -1.67% (inactive)
COc1ccccc1CNC(=O)C1CCN(S(=O)(=O)c2cccc3cccnc23)CC1 | -1.41% (inactive)
CCOC(=O)N1CCN(C(=O)CSc2nc3c(cnn3-c3ccc(C)cc3)c(=O)[nH]2)CC1 | -4.44% (inactive)
CCOC(=O)c1ccc2nc(NC(=O)C(C)C)sc2c1 | -6.61% (inactive)
Cc1ccc(C2=CC(c3ccc(N(C)C)cc3)n3nnnc3N2)cc1 (stereo not given) | -4.61% (inactive)
Cn1c(=O)c2c(nc(CN3CCOCC3)n2CCCO)n(C)c1=O | -0.74% (inactive)

Structure (SMILES) | viability increase
COCCCNC(=O)Cn1cc2c(n1)CCCCC2 | 0.05% (inactive)
O=C(NCc1ccco1)c1cnccn1 | -2.25% (inactive)
CCCCn1c(CCNC(=O)CCC)nc2ccccc21 | -0.74% (inactive)
COc1ccc2[nH]c(C)c(CCN3C(=O)C4C5C=CC(C5)C4C3=O)c2c1 (stereo not given) | -2.43% (inactive)
O=C1CCc2cc(S(=O)(=O)NC(Cc3ccccc3)C(=O)NCC3CCCO3)ccc2N1 (stereo not given) | -2.76% (inactive)
CCOC(=O)c1c(N)sc(C(N)=O)c1C | -1.19% (inactive)
O=C(NCCCN1CCC(Cc2ccccc2)CC1)C1CC(=O)N(C2CCCC2)C1 (stereo not given) | -2.03% (inactive)
Cc1ccc(Cl)cc1N1CCN(C(=O)C2CCN(c3nnc(-n4cccc4)s3)CC2)CC1 | 2.36% (inactive)
CC(=O)c1c(C)[nH]c(C(=O)N2c3ccccc3CC2C)c1C (stereo not given) | -0.41% (inactive)
Cc1ccc2cc(CCNC(=O)C3CCCC3)c(=O)[nH]c2c1 | 1.09% (inactive)
CCCCN(C)CCNC(=O)Cn1c(=O)sc2ccccc21 | -2.43% (inactive)
CCOC(=O)N1CCN(c2ccc3nnnn3n2)CC1 | 0.77% (inactive)
CCCOc1ccc(C2c3c(oc4cc(C)c(C)cc4c3=O)C(=O)N2CCCN(C)C)cc1OCC (stereo not given) | -3.29% (inactive)
CCOC(=O)C1=C2N(C)c3ccccc3N2CCC1=O | -3.21% (inactive)
CCNc1nc(OCCNS(=O)(=O)c2cc(C)ccc2C)nc(N(C)C)n1 | -0.92% (inactive)
O=C(c1cc(-c2cccc(O)c2)on1)N1CCOCC1 | 0.64% (inactive)
Cc1cc(C(=O)NC2CCCC2)on1 | 0.32% (inactive)
O=C(Nc1cccc(C(F)(F)F)c1)c1cnc2n(c1=O)CCS2 | 0.63% (inactive)
Cn1c(=O)c2c(nc(CN3CCCCC3)n2Cc2c(F)cccc2Cl)n(C)c1=O | -2.22% (inactive)
CCC(C)Sc1nnc(Cc2cc(=O)[nH]c(=O)[nH]2)n1-c1ccc(F)cc1 (stereo not given) | -1.78% (inactive)
